What was measured:
[1] = target: Glycine receptor alpha-3/beta (Homo sapiens) (UniProt O75311+P48167); assay: Positive allosteric modulation of human glycine alpha3beta receptor expressed in HEK293T cells assessed as compound concentration required to induce up to 3-fold leftward shift in glycine-induced increase in chloride ion flux after 4 mins by Schild plot analysis; type: cell-based
How it was run: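 HEK293T cells stably expressing human GlyRα3β, ~12000 cells/well, plated overnight and loaded with membrane potential blue dye. Glycine 1:2 dilution series premixed with compound at varying concentrations in HEPES/NaCl/mannitol buffer, pH 7.4. FLIPR fluorescence read 4 min and processed as AUC over baseline. mEC₃ is the lowest tested concentration giving a ≥3-fold leftward shift of glycine EC₅₀.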

[2] = Intrinsic clearance in mouse liver microsomes up to 40 mins in presence of NADPH; type: ADME, microsome; settings: read-out: CLH
[3] = Passive apparent permeability in MDCK cells; type: ADME, cell-based, Canis lupus familiaris; settings: dog
How it was run: (§1)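 Bidirectional transport at 5 μM, in triplicate, across MDCK cells carrying control vector, human MDR1 or human ABCG2 (BCRP). Passive Papp is the mean of both directions in vector-control cells. Efflux ratios come from the MDR1 and BCRP lines.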

[4] = test system: human MDR1; assay: Efflux ratio of passive apparent permeability in MDCK cells harboring human MDR1; type: ADME, cell-based, Canis lupus familiaris; settings: dog; how it was run: as §1
[5] = test system: human BCRP; assay: Efflux ratio of passive apparent permeability in MDCK cells harboring human BCRP; type: ADME, cell-based, Canis lupus familiaris; settings: dog; how it was run: as §1

SMILES | MEC [1] [µM] | microsomal CLint [2] [µL/min/mg] | Papp [3] [nm/s] | efflux ratio [4] | efflux ratio [5]
CN1C(=O)[C@@H]2CN(S(=O)(=O)c3ccc4c(c3)OCO4)C[C@@H]2c2cc(O)ccc21 | 0.39 | 499 | 180 | 3.2 | 3.1
CN1C(=O)[C@@H]2CN(S(=O)(=O)c3ccc4ccoc4c3)C[C@@H]2c2cnccc21 | 1.56 | 115 |  |  | 
O=S(=O)(c1ccc2c(c1)OCO2)N1C[C@@H]2c3nccn3-c3ccccc3[C@@H]2C1 | 6.3 | 1670 |  |  | 
CN1C(=O)[C@@H]2CN(S(=O)(=O)c3ccc(F)c(Cl)c3)C[C@@H]2c2cnccc21 | 3.1 | 432 | 490 | 1.2 | 1.1
CN1C(=O)[C@H]2CN(S(=O)(=O)c3ccc4c(c3)OCO4)C[C@H]2c2ccccc21 | 6.3 | 2440 |  |  | 
CN1C(=O)[C@]2(C)CN(S(=O)(=O)c3ccc4c(c3)OCO4)C[C@@H]2c2ccccc21 (single isomer, unassigned) | > 25 |  |  |  | 
CN1C(=O)[C@@H]2CN(S(=O)(=O)c3ccn4ccnc4c3)C[C@@H]2c2cnccc21 | 3.1 | 36 | 160 | 30 | 8.3
CN1C(=O)[C@@H]2CN(S(=O)(=O)c3ccc4c(c3)OCO4)C[C@@H]2c2cccnc21 (racemic) | 3.1 | 760 |  |  | 
CN1C(=O)[C@@H]2CN(S(=O)(=O)c3ccc4c(c3)OCO4)C[C@@H]2c2cc(F)ccc21 (racemic) | 0.78 | 761 |  |  | 
CN1C(=O)[C@@H]2CN(S(=O)(=O)c3ccc4c(c3)OCO4)C[C@@H]2c2cc(C#N)ccc21 (racemic) | 12.5 | 374 |  |  | 
CN1C(=O)[C@@H]2CN(S(=O)(=O)c3ccc4ncn(C)c4c3)C[C@@H]2c2cnccc21 | 3.1 |  |  |  | 

More lines, now with the values ahead:

MEC [1] [µM] | microsomal CLint [2] [µL/min/mg] | Papp [3] [nm/s] | efflux ratio [4] | efflux ratio [5] | SMILES
> 25 |  |  |  |  | C[C@H]1[C@@H]2c3cnccc3N(C)C(=O)[C@@H]2CN1S(=O)(=O)c1ccc2c(c1)OCO2
> 25 |  |  |  |  | C[C@@H]1[C@@H]2c3cnccc3N(C)C(=O)[C@@H]2CN1S(=O)(=O)c1ccc2c(c1)OCO2
> 25 |  |  |  |  | CN1C(=O)[C@]2(F)CN(S(=O)(=O)c3ccc4c(c3)OCO4)C[C@@H]2c2cnccc21 (racemic)
> 25 |  |  |  |  | C[C@H]1[C@H]2c3cnccc3N(C)C(=O)[C@H]2CN1S(=O)(=O)c1ccc2c(c1)OCO2
> 25 |  |  |  |  | C[C@H]1[C@@H]2C(=O)N(C)c3ccncc3[C@@H]2CN1S(=O)(=O)c1ccc2c(c1)OCO2
6.3 | 225 |  |  |  | CN1C(=O)[C@@H]2CN(S(=O)(=O)c3ccc4c(c3)OCO4)C[C@@H]2c2ccncc21 (racemic)
> 25 |  |  |  |  | CN1C(=O)[C@@H]2CN(S(=O)(=O)c3ccc4c(c3)OCO4)C[C@]2(C)c2cnccc21 (racemic)
> 25 |  |  |  |  | CN1C(=O)[C@]2(C#N)CN(S(=O)(=O)c3ccc4c(c3)OCO4)C[C@@H]2c2cnccc21 (racemic)
3.1 |  |  |  |  | C[C@@H]1[C@@H]2C(=O)N(C)c3ccncc3[C@@H]2CN1S(=O)(=O)c1ccc2c(c1)OCO2
> 25 |  |  |  |  | C[C@@H]1[C@H]2c3cnccc3N(C)C(=O)[C@H]2CN1S(=O)(=O)c1ccc2c(c1)OCO2
